Experimental data from ChEMBL document CHEMBL4706693, “Design and synthesis of a monocyclic derivative as a selective ACC1 inhibitor by chemical modification of biphenyl ACC1/2 dual inhibitors” (Bioorg Med Chem, 2021).
In brackets after ≈: the same amount, converted by molar mass. Activity calls are given as the source filed them. No cut-off for these calls is given here.

What was measured:
Acetyl-CoA carboxylase 1 [1] = target: T1, Acetyl-CoA carboxylase 1 (Homo sapiens, UniProt Q13085); assay: Inhibition of recombinant human N-terminal His6-tagged ACC1 expressed in baculovirus infected Sf9 insect cells using acetyl-CoA as substrate preincubated for 60 mins followed by substrate addition and measured after 30 mins Rapidfire-Mass spectrometry
Procedure, shortened: (§1)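 Human ACC1 or ACC2 from baculovirus-infected SF-9 cells (27 °C, 3 days), purified and dialyzed. Compound in DMSO diluted in 50 mM HEPES pH 7.5, 10 mM MgCl₂, 10 mM tripotassium citrate, 2 mM DTT, 0.001% fatty acid-free BSA. Enzyme and compound preincubated 60 min at room temperature. Substrate added: 50 mM KHCO₃, ATP, acetyl-CoA. Reaction ran 30 min at room temperature.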

Acetyl-CoA carboxylase 2 [2] = target: T2, Acetyl-CoA carboxylase 2 (Homo sapiens, UniProt O00763); assay: Inhibition of recombinant human N-terminal His6-tagged ACC2 expressed in baculovirus infected Sf9 insect cells using acetyl-CoA as substrate preincubated for 60 mins followed by substrate addition and measured after 30 mins Rapidfire-Mass spectrometry; procedure, shortened: as §1
Target sequence in this assay (O00763 whole entry): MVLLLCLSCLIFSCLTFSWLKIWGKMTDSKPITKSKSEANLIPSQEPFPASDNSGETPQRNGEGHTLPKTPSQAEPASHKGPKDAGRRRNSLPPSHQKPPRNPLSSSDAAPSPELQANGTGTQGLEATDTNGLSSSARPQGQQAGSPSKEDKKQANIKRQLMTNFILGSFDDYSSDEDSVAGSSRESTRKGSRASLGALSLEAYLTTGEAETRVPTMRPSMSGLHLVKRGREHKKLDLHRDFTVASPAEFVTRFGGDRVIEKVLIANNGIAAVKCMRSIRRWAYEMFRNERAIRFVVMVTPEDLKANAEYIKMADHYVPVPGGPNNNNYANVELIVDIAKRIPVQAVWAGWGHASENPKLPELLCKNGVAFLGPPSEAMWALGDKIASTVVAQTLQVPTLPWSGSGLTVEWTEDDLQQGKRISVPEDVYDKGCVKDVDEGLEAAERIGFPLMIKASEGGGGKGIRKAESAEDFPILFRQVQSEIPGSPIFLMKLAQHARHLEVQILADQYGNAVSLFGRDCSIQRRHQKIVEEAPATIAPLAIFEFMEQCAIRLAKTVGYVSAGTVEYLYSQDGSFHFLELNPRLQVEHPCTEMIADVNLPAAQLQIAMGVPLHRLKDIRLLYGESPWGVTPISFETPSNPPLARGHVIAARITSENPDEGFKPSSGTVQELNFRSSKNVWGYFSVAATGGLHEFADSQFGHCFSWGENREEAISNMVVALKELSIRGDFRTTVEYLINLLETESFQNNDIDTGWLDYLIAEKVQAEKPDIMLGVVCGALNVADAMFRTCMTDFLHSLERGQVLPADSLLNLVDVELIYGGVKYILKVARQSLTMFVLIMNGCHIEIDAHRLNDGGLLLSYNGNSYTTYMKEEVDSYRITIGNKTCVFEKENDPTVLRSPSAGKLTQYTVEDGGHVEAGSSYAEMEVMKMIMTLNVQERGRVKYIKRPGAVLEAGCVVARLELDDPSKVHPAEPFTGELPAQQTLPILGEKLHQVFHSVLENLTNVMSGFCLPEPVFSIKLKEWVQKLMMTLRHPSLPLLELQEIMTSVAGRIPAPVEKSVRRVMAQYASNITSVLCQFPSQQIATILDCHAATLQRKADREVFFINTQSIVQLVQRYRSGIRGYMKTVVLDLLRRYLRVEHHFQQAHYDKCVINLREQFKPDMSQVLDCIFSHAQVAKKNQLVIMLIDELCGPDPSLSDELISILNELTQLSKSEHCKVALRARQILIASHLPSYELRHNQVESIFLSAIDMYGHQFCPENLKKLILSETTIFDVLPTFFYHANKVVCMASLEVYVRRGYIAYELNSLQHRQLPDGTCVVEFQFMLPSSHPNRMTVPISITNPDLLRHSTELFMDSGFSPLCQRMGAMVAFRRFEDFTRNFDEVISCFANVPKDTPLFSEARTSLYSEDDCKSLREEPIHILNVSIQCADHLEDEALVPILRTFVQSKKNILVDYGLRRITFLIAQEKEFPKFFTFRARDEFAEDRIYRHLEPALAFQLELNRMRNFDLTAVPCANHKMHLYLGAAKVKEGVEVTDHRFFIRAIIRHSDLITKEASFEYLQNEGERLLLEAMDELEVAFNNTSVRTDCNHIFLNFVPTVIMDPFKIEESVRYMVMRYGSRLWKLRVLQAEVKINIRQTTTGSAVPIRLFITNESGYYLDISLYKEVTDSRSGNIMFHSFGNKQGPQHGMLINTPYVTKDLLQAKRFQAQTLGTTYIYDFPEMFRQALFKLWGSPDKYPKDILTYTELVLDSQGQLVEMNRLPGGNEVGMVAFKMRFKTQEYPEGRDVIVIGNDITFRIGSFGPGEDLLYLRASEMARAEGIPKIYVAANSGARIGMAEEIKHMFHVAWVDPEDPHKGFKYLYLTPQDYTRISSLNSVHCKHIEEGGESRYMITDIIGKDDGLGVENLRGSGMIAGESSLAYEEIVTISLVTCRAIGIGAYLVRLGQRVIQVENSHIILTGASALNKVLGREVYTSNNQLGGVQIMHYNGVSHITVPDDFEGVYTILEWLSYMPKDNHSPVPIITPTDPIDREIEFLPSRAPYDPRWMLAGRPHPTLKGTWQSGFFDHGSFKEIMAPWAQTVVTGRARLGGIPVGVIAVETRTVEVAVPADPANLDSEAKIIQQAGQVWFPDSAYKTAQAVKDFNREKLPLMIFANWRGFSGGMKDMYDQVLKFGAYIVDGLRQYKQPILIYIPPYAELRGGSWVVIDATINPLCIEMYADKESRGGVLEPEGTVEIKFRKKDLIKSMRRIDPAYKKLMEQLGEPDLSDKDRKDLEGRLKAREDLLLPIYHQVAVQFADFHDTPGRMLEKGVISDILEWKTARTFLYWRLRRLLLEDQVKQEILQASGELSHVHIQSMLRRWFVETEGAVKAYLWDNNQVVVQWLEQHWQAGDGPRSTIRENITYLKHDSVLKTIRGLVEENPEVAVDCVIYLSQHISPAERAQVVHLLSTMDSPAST

Homo sapiens = species on record: Homo sapiens; assay: Selectivity ratio of IC50 for inhibition of recombinant human N-terminal His6-tagged ACC2 expressed in baculovirus infected Sf9 insect cells to IC50 for inhibition of recombinant human N-terminal His6-tagged ACC1 expressed in baculovirus infected Sf9 insect cells
[3] = Inhibition of fatty acid synthesis in human HCT-116 cells assessed as reduction in [14C] acetic acid uptake preincubated for 60 mins followed by [14C]acetic acid addition and measured after 2 hrs by topcount scintillation counting method; assay type: functional, cell-based
Procedure, shortened: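 HCT-116 cells, 50,000/well, cultured overnight in RPMI with 10% FBS and penicillin/streptomycin at 37 °C, 5% CO₂. Compound added in RPMI with 0.1% fatty acid-free BSA for 60 min. Then 0.1 μCi/well [¹⁴C]acetic acid for 2 h at 37 °C. Cells washed with PBS and radioactivity counted. DMSO wells set as 0%; 100 nM reference inhibitor as 100%. IC50 is the mean of duplicates with 95% CI.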

[4] = Solubility of compound in pH 6.8 buffer; assay type: physicochemical
Procedure, shortened: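 Solubility measured at pH 6.8.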

[5] = Oral bioavailability in ICR mouse at 1 mg/kg; assay type: ADME, organism-based; details: in vivo
Procedure, shortened: (§2)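 Male ICR mice, n = 3. Doses: 0.1 mg/kg i.v. and 1 mg/kg p.o. AUC covers 0–8 h.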

[6] = Metabolic stability in mouse liver microsomes; assay type: ADME, Microsome; details: read-out: Stabilty
Mus musculus = assay: Inhibition of fatty acid synthesis in human HCT-116 cells xenografted BALB/cA Jc1 nu/nu mouse assessed as reduction in malonyl-CoA concentration in tumor at 100 mg/kg, po administered as single dose measured after 2 to 16 hrs by RPLC-MS/MS analysis; assay type: functional, organism-based; details: time 2-16 hrs
Procedure, shortened: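 Female BALB/cA Jcl-nu/nu mice, 6 weeks old, carrying s.c. hind-flank HCT-116 xenografts (cells in HBSS with Matrigel). Mice randomized by tumor volume. Single oral dose of 100 mg/kg in 0.5% methyl cellulose, or vehicle. Tumors collected 2 and 16 h after dosing, snap-frozen and pulverized under liquid N₂. Malonyl-CoA measured by RPLC-MS/MS against a calibration curve with [¹³C₃]-malonyl-CoA as internal standard.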

[7] = Metabolic stability in human liver microsomes; assay type: ADME, Microsome; details: read-out: Stabilty
[8] = Permeability of compound at pH 7.4 by PAMPA; assay type: ADME; details: read-out: permeability
[9] = Permeability of compound at pH 5 by PAMPA; assay type: ADME; details: read-out: permeability
[10] = AUC (0 to 8 hrs) in ICR mouse at 0.1 mg/kg, iv or 1 mg/kg, po; assay type: ADME, organism-based; design: dose 1 mg/kg; details: in vivo; procedure, shortened: as §2
[11] = Lipophilicity, log D of compound; assay type: physicochemical; details: octanol/water
[12] = Solubility of compound in pH 1.2 buffer; assay type: physicochemical
Cytochrome P450 2C9 = Cytochrome P450 2C9 (Homo sapiens, UniProt P11712); assay: Inhibition of CYP2C9 (unknown origin) relative to control; assay type: ADME
Cytochrome P450 2C8 = target: T3, Cytochrome P450 2C8 (Homo sapiens, UniProt P10632); assay: Inhibition of CYP2C8 (unknown origin) relative to control; assay type: ADME
T3 sequence (P10632 whole entry): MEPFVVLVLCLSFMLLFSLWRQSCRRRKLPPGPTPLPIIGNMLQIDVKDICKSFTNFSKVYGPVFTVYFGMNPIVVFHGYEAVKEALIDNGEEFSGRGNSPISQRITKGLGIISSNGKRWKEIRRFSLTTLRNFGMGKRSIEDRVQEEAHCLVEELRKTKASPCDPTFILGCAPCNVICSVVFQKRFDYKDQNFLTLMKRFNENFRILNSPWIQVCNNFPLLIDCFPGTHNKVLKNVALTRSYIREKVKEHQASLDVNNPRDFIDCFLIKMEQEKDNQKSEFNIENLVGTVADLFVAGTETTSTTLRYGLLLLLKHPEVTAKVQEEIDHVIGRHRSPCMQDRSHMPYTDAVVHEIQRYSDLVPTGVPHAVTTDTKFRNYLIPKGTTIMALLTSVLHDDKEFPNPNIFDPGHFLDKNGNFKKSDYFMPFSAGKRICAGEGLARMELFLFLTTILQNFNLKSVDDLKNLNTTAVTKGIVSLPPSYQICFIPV

Acetyl-CoA carboxylase 1 [13] = target: T1, Acetyl-CoA carboxylase 1; assay: Inhibition of recombinant human N-terminal His6-tagged ACC1 expressed in baculovirus infected Sf9 insect cells at 10 uM using acetyl-CoA as substrate preincubated for 60 mins followed by substrate addition and measured after 30 mins Rapidfire-Mass spectrometry relative to control; details: time 90.0 min
Acetyl-CoA carboxylase 2 [14] = target: T2, Acetyl-CoA carboxylase 2; assay: Inhibition of recombinant human N-terminal His6-tagged ACC2 expressed in baculovirus infected Sf9 insect cells at 10 uM using acetyl-CoA as substrate preincubated for 60 mins followed by substrate addition and measured after 30 mins Rapidfire-Mass spectrometry relative to control; details: time 90.0 min
Target sequence in this assay (O00763 whole entry, looked up): as the sequence (O00763 whole entry) above

IC50 (Acetyl-CoA carboxylase 1 [1])	IC50 (Acetyl-CoA carboxylase 2 [2])	IC50 [3]	solubility [4]	Structure (SMILES)	also measured
60 nM	150 nM			CC(=O)NC(C)c1ccc(-c2ccc(Oc3cccc(OCC4CC4)c3)cc2)cc1 (centres undefined)	Ratio IC50 (Homo sapiens): 2.5
39 nM	20 nM			CC(=O)NC(C)c1ccc(Oc2ccc(Oc3cccc(OCC4CC4)c3)cc2)cc1 (centres undefined)	
790 nM	> 10000 nM	900 nM		CC(=O)NC(C)c1ccc(OCc2ccc(Oc3cccc(OCC4CC4)c3)nc2)cc1 (centres undefined)	
69 nM	> 10000 nM	63 nM		CC(=O)NC(C)c1ccc(OCc2ccc(Oc3cccc(OCC4CC4)c3)cc2F)cc1 (centres undefined)	
130 nM	98 nM			COCCc1cccc(Oc2ccc(-c3ccc(C(C)NC(C)=O)cc3)cc2)c1 (centres undefined)	
17 nM	> 10000 nM	24 nM	< 0.23 µg/mL	CC(=O)NC(C)c1ccc(OCc2c(F)cc(Oc3cccc(OCC4CC4)c3)cc2F)nc1 (centres undefined)	bioavailability [5]: 70.5%; microsomal CLint [6]: 17 µL/min/mg; inhibition (Mus musculus): Active; microsomal CLint [7]: 12 µL/min/mg; Papp [8]: 68.3 ×10⁻⁶ cm/s; Papp [9]: 66.2 ×10⁻⁶ cm/s; AUC(0-t) [10]: 5350 ng·h/mL; logD [11]: 4.82; solubility [12]: < 0.23 µg/mL; inhibition (INH) (Cytochrome P450 2C9): -13.8%; inhibition (INH) (Cytochrome P450 2C8): 32%
120 nM	210 nM			CCCCOc1cccc(Oc2ccc(-c3ccc(C(C)NC(C)=O)cc3)cc2)c1 (centres undefined)	
1200 nM	> 10000 nM	> 1000 nM		CC(=O)NC(C)c1ccc(OCc2ccc(Oc3cccc(OCC4CC4)c3)cn2)cc1 (centres undefined)	
				CCCc1ccc(Oc2ccc(-c3ccc(C(C)NC(C)=O)cc3)cc2)cc1 (centres undefined)	inhibition (Acetyl-CoA carboxylase 1 [13]): 38%; inhibition (Acetyl-CoA carboxylase 2 [14]): 11%
220 nM	> 10000 nM	420 nM		CC(=O)NC(C)c1ccc(OCc2ccc(Oc3cccc(OCC4CC4)c3)cc2)cc1 (centres undefined)	
	> 30000 nM			COCCc1ccc(Oc2ccc(-c3ccc(C(C)NC(C)=O)cc3)cc2)cc1 (centres undefined)	inhibition (Acetyl-CoA carboxylase 1 [13]): 49%; inhibition (Acetyl-CoA carboxylase 2 [14]): 6%
31 nM	> 10000 nM	110 nM	2.3 µg/mL (≈ 4.9 µM)	CC(=O)NC(C)c1ccc(OCc2c(F)cc(Oc3cccc(OCC4CC4)c3)cc2F)nn1 (centres undefined)	
15 nM	> 10000 nM	9.7 nM	< 0.21 µg/mL	CC(=O)NC(C)c1ccc(OCc2c(F)cc(Oc3cccc(OCC4CC4)c3)cc2F)cc1 (centres undefined)	bioavailability [5]: 31.1%; microsomal CLint [6]: 36 µL/min/mg; microsomal CLint [7]: 30 µL/min/mg; Papp [8]: 11.1 ×10⁻⁶ cm/s; Papp [9]: 34.6 ×10⁻⁶ cm/s; AUC(0-t) [10]: 1580 ng·h/mL; logD [11]: 5.01; solubility [12]: < 0.23 µg/mL; inhibition (INH) (Cytochrome P450 2C9): -22.7%; inhibition (INH) (Cytochrome P450 2C8): 31.4%
				CCCOc1ccc(Oc2ccc(-c3ccc(C(C)NC(C)=O)cc3)cc2)cc1 (centres undefined)	inhibition (Acetyl-CoA carboxylase 1 [13]): 50%; inhibition (Acetyl-CoA carboxylase 2 [14]): 51%
89 nM	> 10000 nM	180 nM	0.46 µg/mL (≈ 0.98 µM)	CC(=O)NC(C)c1cnc(OCc2c(F)cc(Oc3cccc(OCC4CC4)c3)cc2F)cn1 (centres undefined)	
38 nM	> 10000 nM	70 nM	1.5 µg/mL (≈ 3.2 µM)	CC(=O)NC(C)c1ccc(OCc2c(F)cc(Oc3cccc(OCC4CC4)c3)cc2F)cn1 (centres undefined)	
